Reference: PMC8992017 (Journal of medicinal chemistry, 2019)
Entries after “also recorded” stand apart in the source; their conditions may differ.

Tests used:
NF-κB = NF-κB activation in THP1-Blue NF-κB reporter cells; format: cell-based; settings: compound 5 μM + LPS, compared with compound 1
Procedure, shortened: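 THP1-Blue NF-κB cells at 10^5/well in RPMI with 10% FBS, pen/strep and Normocin. Test compound (1 mM DMSO stock) was diluted into LPS medium, giving final 5 μM compound ([…]), with LPS co-added. After 20 h, supernatant SEAP was measured colorimetrically with QuantiBlue at 630 nm. Two-point normalized: reference sulfonamide + LPS = 200%, LPS alone = 100%; mean ± SEM.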

ISRE = ISRE activity in ISRE-bla THP-1 reporter cells; format: cell-based; settings: compound 5 μM + IFN-α, compared with compound 1
Procedure, shortened: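 ISRE-bla THP-1 cells at 5×10^4/well in RPMI with 10% dialyzed FBS, 0.1 mM non-essential amino acids, 1 mM pyruvate and pen/strep. Test compound (1 mM DMSO stock) was diluted in IFN-α medium, giving final 5 μM compound ([…]) and final 100 U/mL IFN-α. Incubation 16 h, then CCF4-AM FRET substrate 3 h at RT in the dark. Excitation 405 nm; background-subtracted 465/535 nm emission ratio. Two-point normalized: reference sulfonamide + IFN-α = 200%, IFN-α alone = 100%; mean ± SEM.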

Compound	NF-κB activity (in words) (NF-κB)	ISRE activity (in words) (ISRE)
COc1cc(NS(=O)(=O)c2ccc(C(=O)O)cc2)c(OC)cc1Cl [Compound 28, 4-(N-(4-chloro-2,5-dimethoxyphenyl)sulfamoyl)benzoic acid]	lost activity	lost activity
CCOC(=O)c1ccc(S(=O)(=O)Nc2cc(OC)c(Cl)cc2OC)cc1 [Compound 29, Ethyl 4-(N-(4-chloro-2,5-dimethoxyphenyl)sulfamoyl)benzoate]	retained partial activity	retained partial activity
CCOc1ccc(S(=O)(=O)N(CCCN)c2cc(OC)c(Cl)cc2OC)cc1.Cl [Compound 55, N-(3-aminopropyl)-N-(4-chloro-2,5-dimethoxyphenyl)-4-ethoxybenzenesulfonamide hydrochloride]	recovered	recovered
C#CCOCCOCCOCCN(c1cc(OC)c(Cl)cc1OC)S(=O)(=O)c1ccc(OCC)cc1 [Compound 45, N-(4-chloro-2,5-dimethoxyphenyl)-4-ethoxy-N-(2-(2-(2-(prop-2-yn-1yloxy)ethoxy)ethoxy)ethyl)benzenesulfonamide]	too long to retain activity	too long to retain activity
COc1ccc(S(=O)(=O)Nc2cc(OC)c(Cl)cc2OC)cc1 [Compound 12, N-(4-chloro-2,5-dimethoxyphenyl)-4-methoxybenzenesulfonamide]	tolerated	tolerated
C#CCCCN(c1cc(OC)c(Cl)cc1OC)S(=O)(=O)c1ccc(OCC)cc1 [Compound 44, N-(4-chloro-2,5-dimethoxyphenyl)-4-ethoxy-N-(pent-4-yn-1-yl)benzenesulfonamide]	retained activity almost equivalent to that of compound 1	retained activity almost equivalent to that of compound 1
CCOc1ccc(S(=O)(=O)N(CC(C)C)c2cc(OC)c(Cl)cc2OC)cc1 [Compound 41, N-(4-chloro-2,5-dimethoxyphenyl)-4-ethoxy-N-isobutylbenzenesulfonamide]	regained the activity	regained the activity
CCOc1ccc(NS(=O)(=O)c2cc(OC)c(Cl)cc2OC)cc1 [Compound 31, 4-Chloro-N-(4-ethoxyphenyl)-2,5-dimethoxybenzenesulfonamide]	inactivity	inactivity
CCOc1ccc(S(=O)(=O)Nc2ccc(Cl)cc2OC)cc1 [Compound 5, N-(4-chloro-2-methoxyphenyl)-4-ethoxybenzenesulfonamide]	complete loss of activity	complete loss of activity
CCOc1ccc(S(=O)(=O)N(Cc2ccccc2)c2cc(OC)c(Cl)cc2OC)cc1 [Compound 46, N-benzyl-N-(4-chloro-2,5-dimethoxyphenyl)-4-ethoxybenzenesulfonamide]	potent analogs	potent analogs
C#CCCN(c1cc(OC)c(Cl)cc1OC)S(=O)(=O)c1ccc(OCC)cc1 [Compound 43, N-(but-3-yn-1-yl)-N-(4-chloro-2,5-dimethoxyphenyl)-4-ethoxybenzenesulfonamide]	retained activity almost equivalent to that of compound 1	retained activity almost equivalent to that of compound 1
CCOC(=O)CN(c1cc(OC)c(Cl)cc1OC)S(=O)(=O)c1ccc(OCC)cc1 [Compound 49, Ethyl N-(4-chloro-2,5-dimethoxyphenyl)-N-((4-ethoxyphenyl)sulfonyl)glycinate]	retained dual NF-κB and ISRE activities	retained dual NF-κB and ISRE activities
CCOc1ccc(S(=O)(=O)N(CCCNC(=O)CCCCCNC(=O)c2ccc3c(c2)C(=O)OC32c3ccc(O)cc3Oc3cc(O)ccc32)c2cc(OC)c(Cl)cc2OC)cc1 [Compound 56, N-(6-((3-((N-(4-chloro-2,5-dimethoxyphenyl)-4-ethoxyphenyl)sulfonamido)propyl)amino)-6-oxohexyl)-3’,6’-dihydroxy-3-oxo-3H-spiro[isobenzofuran-1,9’-xanthene]-5-carboxamide]	completely inactive	completely inactive
CCOc1ccc(S(=O)(=O)N(CCCNC(=O)OC(C)(C)C)c2cc(OC)c(Cl)cc2OC)cc1 [Compound 52, tert-Butyl (3-((N-(4-chloro-2,5-dimethoxyphenyl)-4-ethoxyphenyl)sulfonamido)propyl)carbamate]	reduction in activity	reduction in activity
COc1cc(NS(=O)(=O)c2ccc(C(N)=O)cc2)c(OC)cc1Cl [Compound 27, 4-(N-(4-chloro-2,5-dimethoxyphenyl)sulfamoyl)benzamide]	lost activity	lost activity
COc1cc(NS(=O)(=O)c2ccc(O)cc2)c(OC)cc1Cl [Compound 11, N-(4-chloro-2,5-dimethoxyphenyl)-4-hydroxybenzenesulfonamide]	not tolerated	not tolerated

Compound	NF-κB activity (in words) (NF-κB)	ISRE activity (in words) (ISRE)
COc1cc(NS(=O)(=O)c2ccc(C#N)cc2)c(OC)cc1Cl [Compound 19, N-(4-chloro-2,5-dimethoxyphenyl)-4-cyanobenzenesulfonamide]	either weakly active or completely inactive	either weakly active or completely inactive
COc1cc(NS(=O)(=O)c2ccc([N+](=O)[O-])cc2)c(OC)cc1Cl [Compound 17, N-(4-chloro-2,5-dimethoxyphenyl)-4-nitrobenzenesulfonamide]	either weakly active or completely inactive	either weakly active or completely inactive
CNC(=O)c1ccc(S(=O)(=O)Nc2cc(OC)c(Cl)cc2OC)cc1 [Compound 30, 4-(N-(4-chloro-2,5-dimethoxyphenyl)sulfamoyl)-N-methylbenzamide]	completely inactive	completely inactive
COc1cc(NS(=O)(=O)c2ccc(Oc3ccccc3)cc2)c(OC)cc1Cl [Compound 22, N-(4-chloro-2,5-dimethoxyphenyl)-4-phenoxybenzenesulfonamide]		inactive
COc1cc(NS(=O)(=O)c2ccc(OC)c(N=[N+]=[N-])c2)c(OC)cc1Cl [Compound 61, 3-Azido-N-(4-chloro-2,5-dimethoxyphenyl)-4-methoxybenzenesulfonamide]		inactive
COC(=O)c1ccc(S(=O)(=O)Nc2cc(OC)c(Cl)cc2OC)cc1 [Compound 26, Methyl 4-(N-(4-chloro-2,5-dimethoxyphenyl)sulfamoyl)benzoate]		active
CCOc1ccc(S(=O)(=O)N(CCCNC(=O)CCCC[C@H]2SC[C@H]3NC(=O)N[C@H]32)c2cc(OC)c(N=[N+]=[N-])cc2OC)cc1 [Compound 64, N-(3-((N-(4-azido-2,5-dimethoxyphenyl)-4-ethoxyphenyl)sulfonamido)propyl)-5((3aR,4R,6aS)-2-oxohexahydro-1H-thieno[3,4-d]imidazol-4-yl)pentanamide]	relatively weak activity	relatively weak activity
CCCc1ccc(S(=O)(=O)Nc2cc(OC)c(Cl)cc2OC)cc1 [Compound 16, N-(4-chloro-2,5-dimethoxyphenyl)-4-propylbenzenesulfonamide]	loss of activity	loss of activity
CCOc1ccc(S(=O)(=O)Nc2cc(OC)ccc2OC)cc1 [Compound 6, N-(2,5-dimethoxyphenyl)-4-ethoxybenzenesulfonamide]	retained activity	retained activity
CCOc1ccc(S(=O)(=O)N(CCCNC(=O)CCCC[C@H]2SC[C@H]3NC(=O)N[C@H]32)c2cc(OC)c(Cl)cc2OC)cc1 [Compound 58, N-(3-((N-(4-chloro-2,5-dimethoxyphenyl)-4-ethoxyphenyl)sulfonamido)propyl)-5-((3aR,4R,6aS)-2-oxohexahydro-1H-thieno[3,4-d]imidazol-4-yl)pentanamide]	equipotent to compound 1	equipotent to compound 1
3-Bromo-N-(4-chloro-2,5-dimethoxyphenyl)-4-ethoxybenzenesulfonamide [Compound 25]	inactive	inactive
CCOc1ccc(S(=O)(=O)Nc2cc(OC)c([N+](=O)[O-])cc2OC)cc1 [Compound 9, N-(2,5-dimethoxy-4-nitrophenyl)-4-ethoxybenzenesulfonamide]		inactive
COc1cc(NS(=O)(=O)c2ccc(N)cc2)c(OC)cc1Cl [Compound 18, 4-Amino-N-(4-chloro-2,5-dimethoxyphenyl)benzenesulfonamide]	either weakly active or completely inactive	either weakly active or completely inactive
CCOc1ccc(S(=O)(=O)Nc2cc(OC)c(Br)cc2OC)cc1 [Compound 7, N-(4-bromo-2,5-dimethoxyphenyl)-4-ethoxybenzenesulfonamide]	retained activity	retained activity; also recorded: slightly skewed ISRE activity
CCOc1ccc(S(=O)(=O)Nc2cc(OC)c(N)cc2OC)cc1 [Compound 10, N-(4-amino-2,5-dimethoxyphenyl)-4-ethoxybenzenesulfonamide]		inactive
